SENP6 inh: SENP6 protease inhibition. inhibition, % at 10 µM. actives 1.8% (n = 330,000). Recombinant SENP6 catalytic domain, aminoluciferin luminescence. Q9GZR1;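 active = inhibition above about 50% at the single tested dose, limit read from the data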
SENP7 block: SENP7 protease inhibition | recombinant SENP7, Z-RLRGG-aminoluciferin luminescence, 40 min | inhibition, % at 5 µM | actives 1.5% (n = 330,000) | AID 434973;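 active = inhibition above about 50% at the single test dose, limit read from the data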
Target sequence (Q9BQF6 706-1050 limits assumed): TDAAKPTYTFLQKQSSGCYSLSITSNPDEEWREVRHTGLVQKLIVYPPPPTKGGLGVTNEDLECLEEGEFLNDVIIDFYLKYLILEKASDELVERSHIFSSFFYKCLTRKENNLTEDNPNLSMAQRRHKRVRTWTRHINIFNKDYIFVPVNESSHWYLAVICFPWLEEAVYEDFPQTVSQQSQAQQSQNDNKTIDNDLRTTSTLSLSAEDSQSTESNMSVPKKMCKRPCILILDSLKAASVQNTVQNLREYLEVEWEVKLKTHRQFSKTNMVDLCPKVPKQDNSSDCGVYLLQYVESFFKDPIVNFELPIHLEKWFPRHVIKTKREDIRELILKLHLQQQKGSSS
SENP1 FRET inh: blocks the human SENP1 SUMO protease catalytic domain; Q9P0U3; recombinant SENP1 catalytic domain, CyPet-SUMO1-YPet FRET cleavage; inhibition, % at 10 µM; actives 0.21% (n = 360,000); AID 624204;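 active = inhibition at least 30% at 10 µM, raw YFP signal under a set limit, fluorescence ratio 0.5 to 1.5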
Target sequence (Q9P0U3 419-644 limits assumed): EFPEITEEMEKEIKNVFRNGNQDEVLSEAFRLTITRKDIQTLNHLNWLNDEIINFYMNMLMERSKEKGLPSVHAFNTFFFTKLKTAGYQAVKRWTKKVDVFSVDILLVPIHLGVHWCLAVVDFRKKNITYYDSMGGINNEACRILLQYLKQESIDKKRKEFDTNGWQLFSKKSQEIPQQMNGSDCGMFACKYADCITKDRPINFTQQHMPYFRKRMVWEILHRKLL
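Material – human SENP1 catalytic domain · Input – SENP1 enzyme, 20 pM final · Compound dosing – single concentration of 10 µM compound, 0.5% DMSO final · Timing – enzyme reaction for 50 min at room temperature, dark · Measured by – FRET fluorescence in CFP and YFP emission channels · Control set – no-enzyme wells low, DMSO-plus-enzyme wells high control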
CendR NRP1 mod: alters CendR peptide binding to human NRP-1; FAM-RPARPAR peptide binding to NRP-1, fluorescence polarization; inhibition, % at 25 µM; actives 0.85% (n = 360,000);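 active = inhibition or corrected inhibition above about 18%, plus a signal ratio from 0.5 to 1.5, limit read from the data, passing the limit was not always enough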
SENP8 block-1: SENP8 protease inhibition; Q96LD8; purified SENP8, Z-RLRGG-aminoluciferin cleavage, luminescence; inhibition, % at 10 µM; actives 1.2% (n = 330,000); in the data active = inhibition above about 50%
SENP8 block-2: blocks human SENP8 cleavage of Nedd8 substrate. Q96LD8. inhibition, % at 20 µM. recombinant SENP8, Nedd8 substrate fluorescence. AID 602440. actives 0.64% (n = 360,000); in the data active = inhibition mostly above about 40%, no sharp cut-off; inactive = mostly below about 27%
Of the large screens only hits and unclear results are named; the others gave an inactive call. This is a sample that favours compounds with a hit; in the whole collection about 3.3% have one here.

O=[N+]([O-])c1cc2c(cc1CNCCc1ccc3c(c1)OCO3)OCO2	CendR NRP1 mod 37
C[n+]1c(-c2ccccc2)c2cc(N)ccc2c2ccc(N)cc21	SENP6 inh 82, SENP7 block 95, CendR NRP1 mod 56, SENP8 block-1 93, SENP8 block-2 95
COC(=O)C1=C(c2ccc(C(C)=O)cc2)C[C@@H]2CC[C@H]1N2C(=O)N1CCC(O)CC1	CendR NRP1 mod 29
CCN(CC)C(=O)c1ccc(NC(=O)COc2ccc([N+](=O)[O-])cc2Cl)cc1	CendR NRP1 mod 31
COC(=O)C1=C(c2cccc(C#N)c2)C[C@@H]2CC[C@H]1N2C(=O)NCC1CC1	none
COc1ccc(C(=O)C(C)(C)NO)cc1	CendR NRP1 mod 29
CC(C)(C)n1nnnc1C(c1ccnc2ccccc12)N1CCC2(CC1)C(=O)NCN2c1ccccc1 (stereo not drawn)	CendR NRP1 mod 36 (no result: SENP6 inh, SENP7 block, SENP8 block-1)
COc1cc(O)c2c(c1)/C=C/C[C@H](O)[C@H](O)C(=O)CCC[C@H](C)OC2=O	none (no result: SENP6 inh, SENP7 block, SENP8 block-1)
C=C1C(=O)OC2CCN3CC=C(COC(=O)C(C)(O)C4(CO4)C1C)C23 (stereo not drawn)	none (no result: SENP6 inh, SENP7 block, SENP8 block-1)
O=c1[nH]c(=S)n(-c2ccccc2F)c(O)c1C=Nc1ccc(N2CCOCC2)cc1	SENP1 FRET inh 67
CN1CCN(c2ccc(N)cc2)CC1	SENP8 block-2 51
O=P(CN1CCN(c2ccccc2)CC1)(N1CCCCC1)N1CCCCC1	CendR NRP1 mod 34
Oc1cc2c(cc1CN1CCN(c3ccccc3)CC1)CCC2	none
O=C1NC(=S)NC(=O)C1c1ccccc1	none (no result: SENP6 inh, SENP7 block, SENP8 block-1)
O=c1[nH]c2ccccc2n1C1CCN(C(CCc2ccccc2)c2nnnn2C2CCCC2)CC1 (stereo not drawn)	none (no result: SENP6 inh, SENP7 block, SENP8 block-1)
O=S(=O)(NC1CCCCCCC1)OCC(Cl)(Cl)Cl	CendR NRP1 mod 22
CC(=O)N(C)CC#CCN1CCC(O)CC1	CendR NRP1 mod 37
S=P(NCCSCc1ccccc1)(N1CC1)N1CC1	none (no result: SENP6 inh, SENP7 block, SENP8 block-1)
CSCCC(c1nnnn1C(C)(C)C)N1CCC2(CC1)C(=O)NCN2c1ccccc1 (stereo not drawn)	none (no result: SENP6 inh, SENP7 block, SENP8 block-1)
COC(=O)C1=C(c2ccc(F)cc2F)C[C@@H]2CC[C@H]1N2C(=O)N1CCCCC1	CendR NRP1 mod 22
CC(C)(C)NC(=S)N1Cc2ccccc2-n2nncc2C1	none (no result: SENP6 inh, SENP7 block, SENP8 block-1)
CCN1CCN(c2ccc(N)cc2)CC1	none
CC12CCC(O)CC1CCC1C2CCC2(C)C(C(=O)CO)CCC12 (stereo not drawn)	none (no result: SENP6 inh, SENP7 block, SENP8 block-1)
COc1c(O)cc2c(c1OC)-c1ccc(SC)c(=O)cc1C(NC(C)=O)CC2 (stereo not drawn)	none (no result: SENP6 inh, SENP7 block, SENP8 block-1)
CNC(=O)C[C@H]1CC[C@@H]2NC[C@H](O)COC[C@H]2O1	none (no result: SENP6 inh, SENP7 block, SENP8 block-1)
C=C1C(=O)OC2CC3(C)OC3C3OC3C3=CC(OC3=O)C12 (stereo not drawn)	none (no result: SENP6 inh, SENP7 block, SENP8 block-1)
COC(=O)C1=C(c2ccc(OC(F)(F)F)cc2)C[C@@H]2CC[C@H]1N2C(=O)N1CCC(C)CC1	CendR NRP1 mod 29
CCOC(=O)c1ccccc1C(=O)OCC	CendR NRP1 mod 44
CN(C)C(=O)Oc1ccc(OC(=O)N(C)C)cc1	none
CSCCC(c1nnnn1-c1ccc2c(c1)OCCO2)N1CCC(n2c(=O)[nH]c3ccccc32)CC1 (stereo not drawn)	none (no result: SENP6 inh, SENP7 block, SENP8 block-1)
CC(C)(C)n1cc(C(=O)c2ccccc2)cc1-c1ccccc1	CendR NRP1 mod 21
CC(C)(C)c1cc(C=C(C#N)C#N)cc(C(C)(C)C)c1O	SENP8 block-2 40
CC1(C(=O)O)CCCC2(C)c3cc(O)ccc3CCC12 (stereo not drawn)	CendR NRP1 mod 34
CC1=NN(c2ccccc2)C(=O)C1/C=C1\C(=O)NC(=O)N(c2cc(C)cc(C)c2)C1=O (stereo not drawn)	SENP8 block-2 40
CC1=C(O)C(=O)C=C2C1=CC=C1C2(C)CCC2(C)C3CC(C)(C(=O)O)CCC3(C)CCC12C (stereo not drawn)	none (no result: SENP6 inh, SENP7 block, SENP8 block-1)
CCC1C2Cc3ccc(O)cc3C1(CC)CCN2C (stereo not drawn)	CendR NRP1 mod 32 (no result: SENP6 inh, SENP7 block, SENP8 block-1)
CN1CCc2cc(O)cc3c2[C@H]1Cc1ccc(O)c(O)c1-3	none
CCc1ccccc1N1C(=O)/C(=C/c2ccc(N3CCN(C)CC3)o2)C(=O)NC1=S	SENP1 FRET inh 43
Cc1cccc(N2C(=O)/C(=C/c3ccc(N4CCN(C)CC4)o3)C(=O)NC2=S)c1C	SENP1 FRET inh 34
CC1(C)CN=C(Nc2ccc(F)c(Cl)c2)S1	CendR NRP1 mod 27
Cc1[nH]n(-c2ccccc2)c(=O)c1C(c1ccc([N+](=O)[O-])cc1)c1c(C)[nH]n(-c2ccccc2)c1=O	SENP8 block-2 90
N#CC1c2ccccc2-n2nncc2CN1Cc1cc(Cl)cc(Cl)c1 (stereo not drawn)	none (no result: SENP6 inh, SENP7 block, SENP8 block-1)
O=C1c2cccc(N3CCNCC3)c2C2CCCCN12 (stereo not drawn)	CendR NRP1 mod 21 (no result: SENP6 inh, SENP7 block, SENP8 block-1)
O=C1NC(=O)C(C2CCCCCC2)C(=O)N1	none (no result: SENP6 inh, SENP7 block, SENP8 block-1)
COC(=O)C1=C(c2ccc(F)cc2F)C[C@@H]2CC[C@H]1N2C(=O)N1CCCC1	CendR NRP1 mod 28
CCOC(=O)C1(CCc2ccccc2)CCN(Cc2ccc(NC(C)=O)cc2)CC1	none
Fc1ccc(CNCCc2ccc3c(c2)OCO3)cc1	none
CCCCn1c(NC(=O)c2ccc(Br)o2)c(C(=O)OCC)c2nc3ccccc3nc21	SENP6 inh 75, SENP8 block-1 62
COC(=O)C1=C(c2cccc(C#N)c2)C[C@@H]2CC[C@H]1N2C(=O)NCCc1ccccc1	CendR NRP1 mod 26
Cc1ccccc1N1C(=O)NC(=O)/C(=C/c2ccc(N3CCOCC3)o2)C1=O	none
CC(=O)OCC12CC(OC(=O)CC(C)C)C(C)=CC1OC1C(O)C(OC(C)=O)C2(C)C12CO2 (stereo not drawn)	none (no result: SENP6 inh, SENP7 block, SENP8 block-1)
CN1CC[C@@]23CCCC[C@@H]2[C@@H]1Cc1ccc(O)cc13	none
COC(=O)C1=C(c2ccc(F)cc2OCc2ccccc2)C[C@@H]2CC[C@H]1N2C(=O)NCCNC(C)=O	CendR NRP1 mod 30
O=C1NC(=O)C(=Cc2ccccc2[N+](=O)[O-])C(=O)N1	CendR NRP1 mod 25 (no result: SENP6 inh, SENP7 block, SENP8 block-1)
C=CCOC(=O)c1ccccc1N	none
CN1CCc2cc3c(c4c2C1Cc1ccccc1-4)OCO3 (stereo not drawn)	SENP6 inh 70, SENP7 block 50, CendR NRP1 mod 51, SENP8 block-1 64

Screens: PubChem BioAssay, Sanford-Burnham Center for Chemical Genomics
